Fibroblast inh: antiproliferative effect on LL 47 fibroblasts – human, LL 47 cells, CellTiter-Glo luminescence, primary screen; LL 47 human lung fibroblast viability, ATP luminescence; stronger effect = lower value; viability, % at 10 µM; hit rate 1.1% among 85,000; AID 719, 2007;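 active = viability at or below 50% in the single dose screen; inactive = viability above 50%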;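 note: compound exposure lasted 72 h before the ATP readout; 100% = median luminescence of untreated cell-only wells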
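Benchmarks: Cell-only wells, no compound | Test system: LL 47 human lung fibroblasts, passage 12 or lower | Input: 1,150 cells/well | Measured by: CellTiter-Glo luminescence measuring cellular ATP | Medium: IMEM, 15% FBS supplement | Schedule: Overnight attachment after seeding, then 72 h compound exposure at 37 °C | Doses: Compound addition at 0.1% DMSO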
Ecoli WT expand: growth inhibitors of wild-type E. coli, primary screen, strain BW25113, expanded library, OD600. OD600 absorbance. growth inhibition, % at 100 µM. hit rate 0.15% among 98,000. AID 710, 2007;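 active = growth inhibition above about 50% at one test dose, limit read from the data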;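 note: growth measured after 20 h incubation at 37 °C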
Jurkat tox 60K: cytotoxicity toward Jurkat T cells, primary screen, cytotoxicity control, cell-based, Jurkat E6.1, 60K MLSMR library; inhibition, % at 4 µM; Jurkat E6.1 viability, ATP luminescence, 48 h; hit rate 1.2% among 56,000;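 active = inhibition above the mean inhibition of all tested compounds plus 3 SD, cut at about 28% in these data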
H69AR growth 86K: proliferation blockers of H69AR lung cancer cells, primary screen, cell-based, human, 86K library; hit rate 6% among 85,000; viability, % at 10 µM; H69AR lung tumor viability, ATP luminescence, 72 h; stronger effect = lower value;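 active = viability at or below 40%; inactive = viability above 40%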;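 note: multidrug resistant small cell line overexpressing MRP-1 efflux transporter; 100% = mean luminescence of untreated control wells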
HUVEC inhibit: inhibitors of HUVEC proliferation, primary screen, cell-based, 384-well; CellTiter-Glo luminescence, 72 h; stronger effect = lower value; viability, % at 10 µM (by protocol); hit rate 1.1% among 86,000;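 active = viability at or below 30%; inactive = viability above 30%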;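 note: 100% = median luminescence of DMSO-only cell control wells on each plate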
tolC growth inh: growth inhibitors of E. coli tolC mutant, primary screen, strain BW25113 ΔtolC::kan, 384-well. hit rate 2.2% among 65,000. OD615. growth inhibition, % at 10 µM (by protocol);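 active = growth inhibition at or above a cutoff equal to the mean over every tested compound plus 3 SD, cut at about 60% in these data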;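 note: growth measured after 20 h incubation at 37 °C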
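Test system: E. coli BW25113 ΔtolC::kan bacteria | Medium: Kanamycin-containing LB broth (50 µg/mL) | Dosing: One dose of 10 µM final | Times: 20 h incubation with compound, 37 °C | Detection: Optical density read at 615 nm | Read-out basis: Percent growth inhibition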
Numbers without * were called inactive; . = no result given. Rows were chosen to be rich in hits. Some 6.4% of all compounds tested hit in one or more screens of this group.

SMILES	Fibroblast inh	Ecoli WT expand	Jurkat tox 60K	H69AR growth 86K	HUVEC inhibit	tolC growth inh
Cc1cccc(NC(=O)c2cc(NC(=O)c3ccccc3)ccc2N2CCCCC2)c1	102	-15	.	57	79	.
COc1ccc(C(=O)Nc2sc3c(c2C(=O)NCc2ccco2)CCCC3)cc1OC	86	-15	.	36*	67	.
COC(=O)c1cc(=O)n(CCc2ccc(OC)cc2)c(=Nc2ccc(F)c(Cl)c2)s1	62	-22	.	1.7*	22*	.
Cc1c(C(=O)OCCOc2ccccc2)[nH]c2c1C(=O)CCC2	91	-8	.	79	78	63*
N#Cc1ccc(-c2cccnc2)nc1SCC(=O)Nc1sc2c(c1C#N)CCC2	31*	-3	.	101	38	5
CC(C)CN1C(=O)c2ccccc2C1(O)Cc1ccccc1 (centres undefined)	108	.	.	85	95	.
Cc1cccc(NC(=O)CSc2nc(COc3ccccc3)nc3ccccc23)c1C	.	-5	.	.	.	.
CCc1ccc(NC(=O)CSc2nnc(Cc3cccn3C)n2-c2ccc(F)cc2)cc1	81	-15	1	59	87	66*
Cc1cc2nc(C3CCN(CC4COc5ccccc5O4)CC3)[nH]c2cc1C (centres undefined)	91	10	2	33*	5.9*	48
O=C(/C=C/Sc1ccccc1)c1ccccc1	8.3*	1	.	2.2*	45	.
Cn1c(-c2ccc3c(c2)OCO3)cnc1N	100	-2	-4	84	92	91*
O=C1CC(N2CCN(c3ccc(S(=O)(=O)N4CCOCC4)cc3)CC2)C(=O)N1Cc1ccccc1 (centres undefined)	100	3	3	82	99	5
CC(=O)CSc1nsc(SCC(C)=O)c1C#N	.	.	.	31*	89	.
Cc1oc2c(cc(NS(=O)(=O)c3ccc4c5c(cccc35)C(=O)N4)c3ccccc32)c1C(=O)OC(C)C	90	-8	.	31*	63	.
O=S1(=O)C=CC(Sc2nc3ccccc3[nH]2)C1 (centres undefined)	102	6	4	20*	102	-13
CCCC(=O)N1CC(=O)Nc2ccc(C)cc2C1c1ccc(F)cc1 (centres undefined)	98	.	4	101	99	6
Cn1c(Sc2ccc(Cl)cc2)c(C=O)c2ccccc21	.	-3	.	.	.	.
CC1=NOC(=O)/C1=C\c1ccc(-c2cccc(Cl)c2)o1	8.0*	2	.	1.1*	42	.
CCOC(=O)c1nnn(-c2nonc2N)c1CN1CCc2ccccc2C1	92	2	-8	81	90	15
O=C(Oc1ccccc1)c1ccc2nsnc2c1	101	.	.	84	92	.
CCCn1c(N2CCN(C(=O)N3CCCCC3)CC2)nc2ccccc21	102	0	5	83	114	4
CC(C)c1ccc(-c2c(C#N)c(N)nc(SCC(=O)N3CCCCC3)c2C#N)cc1	72	-11	.	63	28*	.
Cc1cccc(NC(=O)c2cc(NC(=O)c3ccco3)ccc2N2CCCCC2)c1	84	0	-5	93	26*	-6
N#Cc1c(NC(=O)c2ccc(Br)o2)n(-c2ccccc2)c2nc3ccccc3nc12	96	.	-6	87	103	62*
CN(C)c1ccc(-c2nc3ccccc3n2C)cc1	.	10	16	.	.	28
SMILES	Fibroblast inh	Ecoli WT expand	Jurkat tox 60K	H69AR growth 86K	HUVEC inhibit	tolC growth inh
Cc1ccc(C(=O)CSc2nnc(-c3cccs3)n2C)o1	95	-1	3	98	100	0
Cc1ccc(Cn2nnc3c(=O)[nH]c(C4CCN(S(=O)(=O)c5cc(C)ccc5C)CC4)nc32)cc1	100	-8	-7	32*	63	58
Nc1nnnn1/N=C/c1ccccc1OCc1ccc(Cl)cc1Cl	.	-2	0	.	.	-7
Cc1ccc(NC(=O)CN2C(=O)NC3(CCC(C)CC3)C2=O)c(Cl)c1 (centres undefined)	95	-7	3	87	100	-4
CCCCOc1ccc(S(=O)(=O)N2CCCCCC2)cc1	100	9	-1	89	92	62*
Cc1ccc2cccc(NC(=S)NC(=O)c3c(Br)cnn3C)c2n1	82	.	.	26*	62	.
O=c1cc(O)c2c(=O)n3c4c(cccc4c2o1)CCC3	99	.	2	91	99	96*
Cc1ccc(O)c(-c2cc(-c3ccccc3C)[nH]n2)c1	62	14	0	0.5*	35	100*
Cc1cc(C)n(-c2nc3c(c(=O)[nH]c(=O)n3C)n2Cc2ccccc2)n1	97	5	-4	101	96	1
Cc1ccsc1C(=O)OCC(=O)NCC1CCCO1 (centres undefined)	100	3	0	105	101	-8
Cc1cc(C)cc(NC(=O)Nc2ccc3c(c2)N(C)C(=O)CS3)c1	93	-13	.	50	81	.
COc1ccc(C(=O)N2c3cc4c(cc3C(C)=CC2(C)C)OCO4)cc1	92	-8	-1	83	87	74*
COc1cccc(C2=NOC(C(=O)NC(C)C)C2)c1 (centres undefined)	99	10	-1	99	95	-10
CCN(CC)S(=O)(=O)c1ccc2[nH]cc(C(=O)NCCC3=CCCCC3)c(=O)c2c1	82	-6	.	8.5*	53	98*
O=C1/C(=C/c2ccccc2)Nc2ccccc21	.	5	.	.	.	.
CC(C)(C)NC(=O)c1cccc(NC(=O)c2ccc(NC(=O)c3ccco3)cc2)c1	94	-11	-5	33*	82	-11
COC(=O)c1c(C(=O)OC)c(-c2ccc(C)cc2)n2c1CS(=O)C2 (centres undefined)	103	3	.	90	102	.
O=C(NC1CCCCC1)N1CCc2ccccc21	106	-5	3	73	102	11
O=C(Nc1ccccc1Oc1ccccc1)c1cccc([N+](=O)[O-])c1	.	-1	.	.	.	.
Cc1ccc2[nH]c3c(NCCN4CCOCC4)ncnc3c2c1	96	12	.	61	94	12
Cc1cccc(NC(=S)NC(=O)/C=C/c2ccco2)n1	90	-5	.	33*	82	.
COc1cc(C(=O)NCc2ccc(-c3nc4ccccc4o3)cc2)cc(OC)c1OC	45*	-12	2	64	38	10
CCCn1cnc2c(c1=O)c1nc3ccccc3nc1n2Cc1ccccc1OC	.	-2	5	.	.	2
CCCCCCn1c(NCC)nc2c1c(=O)n(C)c(=O)n2C	86	-11	78*	62	80	9
